From ChEMBL document CHEMBL3745596, “Chlorophenoxy aminoalkyl derivatives as histamine H(3)R ligands and antiseizure agents” (Bioorg Med Chem, 2016)
Calls of active or inactive are those of the source.

Tests used:
Mus musculus [1] = experiment: Anticonvulsant activity in CF1 albino mouse assessed as protection against subcutaneous pentetrazole-induced seizure at 30 mg/kg, ip after 0.5 hrs; type: functional, organism-based
Method in brief: (§1)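 Male CF-1 mice, ip in 0.5% methylcellulose; pentetrazole at CD97 (85 mg/kg) injected subcutaneously in a loose fold of neck skin. Observed 30 min; absence of even a threshold seizure (single clonic spasm lasting at least 5 s) counted as protection. Scored protected/tested, or ED50.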

Mus musculus [2] = experiment: Neurotoxicity in CF1 albino mouse assessed as death at 300 mg/kg, ip after 0.5 hrs by rotarod test; type: toxicity, organism-based; settings: in vivo
Method in brief: (§2)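 Male albino CF-1 mice dosed ip with compound suspended in 0.5% methylcellulose, then placed on a 1-inch knurled plastic rod turning at 6 rpm. A fall three times within 1 min counted as neurotoxicity. Observations were made at 0.5 h and 4 h after dosing. Result given as animals showing toxicity per animals tested, with the kind of toxicity recorded.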

Rattus norvegicus = experiment: Anticonvulsant activity in Sprague-Dawley rat assessed as protection against maximal electroshock-induced seizure at 30 mg/kg, po; type: functional
Mus musculus [3] = experiment: Anticonvulsant activity in CF1 albino mouse assessed as protection against maximal electroshock-induced seizure at 3 mg/kg, ip after 0.5 hrs; type: functional, organism-based
Method in brief: (§3)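 Male CF-1 mice dosed ip as suspension in 0.5% methylcellulose. Corneal electrodes deliver 60 Hz alternating current, 50 mA for […], after a drop of 0.5% tetracaine HCl in 0.9% NaCl per eye. Protection means abolition of hindlimb tonic extension; scored as protected/tested, or ED50 with 95% confidence interval.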

Mus musculus [4] = experiment: Neurotoxicity in CF1 albino mouse at 3 mg/kg, ip after 0.5 hrs by rotarod test; type: toxicity, organism-based; settings: in vivo
Method in brief: (§4)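 Rotarod neurotoxicity in male albino CF-1 mice dosed ip with compound suspended in 0.5% methylcellulose. Animal placed on a 1 inch diameter knurled plastic rod rotating at 6 rpm. Neurotoxicity scored when the animal falls off three times within 1 min. Readout is number of animals toxic/number tested at the stated time after dosing. TD50 with 95% confidence interval from the quantitative study.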

Mus musculus [5] = experiment: Anticonvulsant activity in CF1 albino mouse assessed as protection against maximal electroshock-induced seizure at 100 mg/kg, ip after 4 hrs; type: functional, organism-based; method in brief: as §3
Mus musculus [6] = experiment: Neurotoxicity in CF1 albino mouse at 30 mg/kg, ip after 0.5 hrs by rotarod test; type: toxicity, organism-based; settings: in vivo; method in brief: as §4
Mus musculus [7] = experiment: Anticonvulsant activity in CF1 albino mouse assessed as protection against subcutaneous pentetrazole-induced seizure at 30 mg/kg, ip after 4 hrs; type: functional, organism-based; method in brief: as §1
Mus musculus [8] = experiment: Neurotoxicity in CF1 albino mouse at 10 mg/kg, ip after 0.5 hrs by rotarod test; type: toxicity, organism-based; settings: in vivo
Method in brief: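 Rotarod neurotoxicity in male CF-1 mice dosed ip as 0.5% methylcellulose suspension: mouse placed on 1 inch knurled rod rotating at 6 rpm; toxicity when the animal falls off three times within 1 min, with other signs noted. Scored as toxic/tested at 0.5 h and 4 h.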

Liver microsome = experiment: Drug metabolism in human liver microsomes after 2 hrs by UPLC-MS/MS analysis; type: ADME
Method in brief: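 Pooled adult male and female human liver microsomes 1 mg/mL in 0.1 M Tris–HCl pH 7.4 with NADPH regeneration system; started after 5 min preincubation at 37 °C, incubated 2 h at 37 °C, stopped with cold methanol, centrifuged, supernatant analysed by UPLC with ESI tandem quadrupole MS.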

Cytochrome P450 3A4 = Cytochrome P450 3A4 (Homo sapiens, UniProt P08684); experiment: Inhibition of CYP3A4 (unknown origin) up to 10 uM; type: ADME
Mus musculus [9] = experiment: Neurotoxicity in CF1 albino mouse at 30 mg/kg, ip after 4 hrs by rotarod test; type: toxicity, organism-based; settings: in vivo; method in brief: as §4
Mus musculus [10] = experiment: Anticonvulsant activity in CF1 albino mouse assessed as protection against maximal electroshock-induced seizure at 30 mg/kg, ip after 4 hrs; type: functional, organism-based; method in brief: as §3
Mus musculus [11] = experiment: Anticonvulsant activity in CF1 albino mouse assessed as protection against maximal electroshock-induced seizure at 10 mg/kg, ip after 0.5 hrs; type: functional, organism-based; method in brief: as §3
Histamine H3 receptor [12] = target: T1, Histamine H3 receptor (Homo sapiens, UniProt Q9Y5N1); experiment: Antagonist activity at human recombinant histamine H3 receptor expressed in HEK293 cells assessed as inhibition of forskolin/(R)(-)-alpha-methylhistamine-induced cAMP accumulation after 1 hr by TR-FRET immunoassay; type: functional, cell-based
Method in brief: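 HEK293 cells stably expressing hH3R, stimulated 30 min at room temperature with (R)(-)-α-methylhistamine (15 nM), forskolin and antagonist (0.1 nM–10 µM range) added together. cAMP read by TR-FRET (Eu-cAMP tracer, ULight anti-cAMP antibody, 1 h), converted via cAMP standard curve to % maximal response. Sigmoidal dose–response fit; mean of three experiments, each in triplicate.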

HEK293 = experiment: Antiproliferative activity against human HEK293 cells assessed as cell viability after 48 hrs by formazan EZ4U dye based assay; settings: HEK293, 48 h
Method in brief: (§5)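 HEK-293 (1.5 × 10⁴/well) or IMR-32 (2 × 10⁴/well) cells in DMEM with 10% FBS, 37 °C, 5% CO₂, grown 24 h to about 60% confluence; compounds 0.01–250 µM final, DMSO at most 1%, 48 h.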

Mus musculus [13] = experiment: Neurotoxicity in CF1 albino mouse at 100 mg/kg, ip after 4 hrs by rotarod test; type: toxicity, organism-based; settings: in vivo; method in brief: as §4
Mus musculus [14] = experiment: Neurotoxicity in CF1 albino mouse assessed as unable to grasp rotarod and death at 100 mg/kg, ip after 0.5 hrs by rotarod test; type: toxicity, organism-based; settings: in vivo; method in brief: as §2
Mus musculus [15] = experiment: Anticonvulsant activity in CF1 albino mouse assessed as protection against maximal electroshock-induced seizure at 100 mg/kg, ip after 0.5 hrs; type: functional, organism-based; method in brief: as §3
[16] = Antiproliferative activity against human IMR32 cells assessed as cell viability after 48 hrs by formazan EZ4U dye based assay; settings: IMR-32, 48 h; method in brief: as §5
Mus musculus [17] = experiment: Neurotoxicity in CF1 albino mouse at 300 mg/kg, ip after 4 hrs by rotarod test; type: toxicity, organism-based; settings: in vivo; method in brief: as §4
Mus musculus [18] = experiment: Anticonvulsant activity in CF1 albino mouse assessed as protection against maximal electroshock-induced seizure at 30 mg/kg, ip after 0.5 hrs; type: functional, organism-based; method in brief: as §3
Histamine H3 receptor [19] = target: T1, Histamine H3 receptor; experiment: Displacement of [3H]-Nalpha-methylhistamine from human recombinant histamine H3 receptor expressed in HEK293 cells after 90 mins; type: cell-based

T1 sequence (Q9Y5N1 whole entry): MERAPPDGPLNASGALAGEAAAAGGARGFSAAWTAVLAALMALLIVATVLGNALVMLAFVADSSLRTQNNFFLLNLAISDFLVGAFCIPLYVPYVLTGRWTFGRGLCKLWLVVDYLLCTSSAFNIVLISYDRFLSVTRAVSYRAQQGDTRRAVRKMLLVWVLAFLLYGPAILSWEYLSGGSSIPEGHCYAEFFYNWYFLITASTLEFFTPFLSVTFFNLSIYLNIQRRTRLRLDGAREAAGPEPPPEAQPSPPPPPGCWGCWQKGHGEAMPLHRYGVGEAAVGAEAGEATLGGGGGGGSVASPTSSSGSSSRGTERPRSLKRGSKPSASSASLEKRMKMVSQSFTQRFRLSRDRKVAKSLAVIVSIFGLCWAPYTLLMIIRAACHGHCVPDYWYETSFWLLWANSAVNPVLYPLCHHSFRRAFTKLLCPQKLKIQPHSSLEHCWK
Cytochrome P450 3A4, sequence (P08684 whole entry): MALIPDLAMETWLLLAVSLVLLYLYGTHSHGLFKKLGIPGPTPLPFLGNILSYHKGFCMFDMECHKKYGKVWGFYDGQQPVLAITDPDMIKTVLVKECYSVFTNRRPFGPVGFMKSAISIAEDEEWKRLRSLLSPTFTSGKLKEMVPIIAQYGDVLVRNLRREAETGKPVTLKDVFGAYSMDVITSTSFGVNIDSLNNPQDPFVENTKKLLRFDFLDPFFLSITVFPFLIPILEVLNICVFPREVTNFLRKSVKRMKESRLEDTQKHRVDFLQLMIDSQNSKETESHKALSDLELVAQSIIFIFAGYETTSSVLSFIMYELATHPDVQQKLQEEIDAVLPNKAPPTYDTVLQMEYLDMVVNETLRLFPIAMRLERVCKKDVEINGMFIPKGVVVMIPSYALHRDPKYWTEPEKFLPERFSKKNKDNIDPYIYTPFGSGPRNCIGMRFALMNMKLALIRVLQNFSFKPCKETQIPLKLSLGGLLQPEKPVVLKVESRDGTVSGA

With `Clc1ccc(OCCCCCCCN2CCCCC2)cc1.O=C(O)C(=O)O` the Activity (Mus musculus [1]) was “inactive”, the Activity (Mus musculus [2]) was “Toxic” and the Activity (Rattus norvegicus) was 25%. The Activity (Mus musculus [3]) was “inactive”, the Activity (Mus musculus [4]) was “Non-toxic” and the Activity (Mus musculus [5]) was “Active”. For the same compound, the Activity (Mus musculus [6]) was “Non-toxic”, the Activity (Mus musculus [7]) was “inactive” and the Activity (Mus musculus [8]) was “Non-toxic”. The Drug metabolism (Liver microsome) was “metabolite_detected”, the “inhibition (INH)” value (Cytochrome P450 3A4) was “Not Active” and the Activity (Mus musculus [9]) was “Non-toxic”. The Activity (Mus musculus [10]) was “inactive”, the Activity (Mus musculus [11]) was “inactive” and the EC50 (Histamine H3 receptor [12]) was 0.075 µM. The IC50 (HEK293) was 33.6 µM, the Activity (Mus musculus [13]) was “Non-toxic” and the Activity (Mus musculus [14]) was “Toxic”. For the same compound, the Activity (Mus musculus [15]) was “Active”, the IC50 [16] was 15.5 µM and the Activity (Mus musculus [17]) was “Non-toxic”. The Activity (Mus musculus [18]) was “Active” and the Ki (Histamine H3 receptor [19]) was 0.128 µM.
